Results as given in ChEMBL document CHEMBL5252539, “In vitro biological evaluation of new antimycobacterial salicylanilide-tuftsin conjugates” (Eur J Med Chem, 2017).
Active and inactive are the calls of the source. No cut-off for these calls is given here. *1 amine or outer side, *2 acyl side, *3 side chain or, on linkers, in order; H or OH if unused. Where a SMILES comes first, the peptide text is derived from it. [ ]: non-standard residue; d: D form. The star is where a group is joined. X4 = O=C(Nc1ccc(C(F)(F)F)cc1)c1cc(/C=N\OCC(=O)*)ccc1O; X2 = C/C(=N\OCC(=O)*)c1ccc(NC(=O)c2cc(Br)ccc2O)cc1; X1 = C/C(=N\OCC(=O)[*:2])c1ccc(N[*:1])cc1; Benzoyl(5-Br-2-OH) = O=C(c1cc(Br)ccc1O)*; Palmitoyl = CCCCCCCCCCCCCCCC(=O)*; Decanoyl = CCCCCCCCCC(=O)*; X3 = O=C(c1cc(Cl)ccc1O)*; Butyryl = CCCC(=O)*

These molecules were tested on Mycobacterium tuberculosis (assay: Antimycobacterial activity against isoniazid and rifampicin resistant Mycobacterium tuberculosis A8 ATCC 35822 assessed as reduction in colony forming unit after 28 days by serial dilution method). Conditions: time 28.0 day.
Type: functional, organism-based
Procedure, shortened: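 After the 4-week MIC incubation in Sula semisynthetic medium (pH 6.5), growth inhibition confirmed by plating on Löwenstein-Jensen solid medium and counting colony forming units.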
For `C[C@@H](O)[C@H](NC(=O)CNC(=O)[C@H](CCCCN)NC(=O)[C@@H]1CCCN1C(=O)[C@H](CCCCN)NC(=O)[C@@H](NC(=O)CNC(=O)[C@H](CCCCN)NC(=O)[C@@H]1CCCN1C(=O)[C@H](CCCCN)NC(=O)[C@@H](NC(=O)CNC(=O)[C@H](CCCCN)NC(=O)[C@@H]1CCCN1C(=O)[C@H](CCCCN)NC(=O)[C@@H](NC(=O)CO/N=C\c1ccc(O)c(C(=O)Nc2ccc(C(F)(F)F)cc2)c1)[C@@H](C)O)[C@@H](C)O)[C@@H](C)O)C(=O)N[C@@H](CCCCN)C(=O)N1CCC[C@H]1C(=O)N[C@@H](CCCCN)C(=O)NCC(N)=O` (X4-TKPKGTKPKGTKPKGTKPKG-NH2), the Activity was “Active”. For `C/C(=N\OCC(=O)N[C@H](C(=O)O)[C@@H](C)O)c1ccc(NC(=O)c2cc(Br)ccc2O)cc1`, the Activity was “Active”. In the case of `C/C(=N\OCC(=O)NCC(=O)N[C@@H](Cc1ccccc1)C(=O)N[C@@H](CC(C)C)C(=O)NCC(=O)N[C@H](C(=O)N[C@@H](CCCCN)C(=O)N1CCC[C@@H]1C(=O)N[C@H](CCCNC(=N)N)C(=O)O)[C@@H](C)O)c1ccc(NC(=O)c2cc(Br)ccc2O)cc1`, the Activity was “Active”. In the case of `CCCCCCCCCC(=O)NCCCC[C@H](NC(=O)[C@@H]1CCCN1C(=O)[C@H](CCCCN)NC(=O)[C@@H](NC(=O)CO/N=C(\C)c1ccc(NC(=O)c2cc(Br)ccc2O)cc1)[C@@H](C)O)C(=O)NCC(N)=O` ({Benzoyl(5-Br-2-OH)}-[X1]TKPK(Decanoyl)G-NH2), the Activity was “Active”. With `C/C(=N\OCC(=O)N[C@H](C(=O)N[C@@H](CCCCN)C(=O)N1CCC[C@H]1C(=O)N[C@@H](CCCCN)C(=O)NCC(=O)N[C@H](C(=O)N[C@@H](CCCCN)C(=O)N1CCC[C@H]1C(=O)N[C@@H](CCCCN)C(=O)NCC(=O)N[C@H](C(=O)N[C@@H](CCCCN)C(=O)N1CCC[C@H]1C(=O)N[C@@H](CCCCN)C(=O)NCC(=O)N[C@H](C(=O)N[C@@H](CCCCN)C(=O)N1CCC[C@H]1C(=O)N[C@@H](CCCCN)C(=O)NCC(N)=O)[C@@H](C)O)[C@@H](C)O)[C@@H](C)O)[C@@H](C)O)c1ccc(NC(=O)c2cc(Cl)ccc2O)cc1` (X3-[X1]TKPKGTKPKGTKPKGTKPKG-NH2) the Activity was “Active”. With `CCCCCCCCCCCCCCCC(=O)NCCCC[C@H](NC(=O)[C@@H]1CCCN1C(=O)[C@H](CCCCN)NC(=O)[C@@H](NC(=O)CO/N=C(\C)c1ccc(NC(=O)c2cc(Br)ccc2O)cc1)[C@@H](C)O)C(=O)NCC(=O)N[C@H](C(=O)N[C@@H](CCCCN)C(=O)N1CCC[C@H]1C(=O)N[C@@H](CCCCN)C(=O)NCC(=O)N[C@H](C(=O)N[C@@H](CCCCN)C(=O)N1CCC[C@H]1C(=O)N[C@@H](CCCCN)C(=O)NCC(=O)N[C@H](C(=O)N[C@@H](CCCCN)C(=O)N1CCC[C@H]1C(=O)N[C@@H](CCCCN)C(=O)NCC(N)=O)[C@@H](C)O)[C@@H](C)O)[C@@H](C)O` ({Benzoyl(5-Br-2-OH)}-[X1]TKPK(Palmitoyl)GTKPKGTKPKGTKPKG-NH2) the Activity was “Active”. In the case of `CCCCCCCCCCCCCCCC(=O)NCCCC[C@H](NC(=O)[C@@H]1CCCN1C(=O)[C@H](CCCCN)NC(=O)[C@@H](NC(=O)CO/N=C(\C)c1ccc(NC(=O)c2cc(Br)ccc2O)cc1)[C@@H](C)O)C(=O)NCC(N)=O` ({Benzoyl(5-Br-2-OH)}-[X1]TKPK(Palmitoyl)G-NH2), the Activity was “Active”. With `C/C(=N\OCC(=O)NCC(=O)N[C@@H](Cc1ccccc1)C(=O)N[C@@H](CC(C)C)C(=O)NCC(=O)N[C@H](C(=O)N[C@@H](CCCCN)C(=O)N1CCC[C@@H]1C(=O)N1CCC[C@H]1C(=O)N[C@H](CCCNC(=N)N)C(=O)O)[C@@H](C)O)c1ccc(NC(=O)c2cc(Br)ccc2O)cc1` the Activity was “Active”. In the case of `C/C(=N\OCC(=O)NCC(=O)O)c1ccc(NC(=O)c2cc(Br)ccc2O)cc1`, the Activity was “Active”. `C/C(=N\OCC(=O)N[C@H](C(=O)N[C@@H](CCCCN)C(=O)N1CCC[C@H]1C(=O)N[C@@H](CCCCN)C(=O)NCC(=O)N[C@H](C(=O)N[C@@H](CCCCN)C(=O)N1CCC[C@H]1C(=O)N[C@@H](CCCCN)C(=O)NCC(=O)N[C@H](C(=O)N[C@@H](CCCCN)C(=O)N1CCC[C@H]1C(=O)N[C@@H](CCCCN)C(=O)NCC(=O)N[C@H](C(=O)N[C@@H](CCCCN)C(=O)N1CCC[C@H]1C(=O)N[C@@H](CCCCN)C(=O)NCC(N)=O)[C@@H](C)O)[C@@H](C)O)[C@@H](C)O)[C@@H](C)O)c1ccc(NC(=O)c2cc(Br)ccc2O)cc1` ({Benzoyl(5-Br-2-OH)}-[X1]TKPKGTKPKGTKPKGTKPKG-NH2) was tested, and the Activity was “Active”. In the case of `C/C(=N\OCC(=O)N[C@H](C(=O)N[C@@H](CCCCN)C(=O)N1CCC[C@H]1C(=O)N[C@@H](CCCCN)C(=O)NCC(=O)N[C@H](C(=O)N[C@@H](CCCCN)C(=O)N1CCC[C@H]1C(=O)N[C@@H](CCCCN)C(=O)NCC(N)=O)[C@@H](C)O)[C@@H](C)O)c1ccc(NC(=O)c2cc(Br)ccc2O)cc1` ({Benzoyl(5-Br-2-OH)}-[X1]TKPKGTKPKG-NH2), the Activity was “Active”. With `CCCCCCCCCCCCCCCC(=O)NCCCC[C@H](NC(=O)[C@@H]1CCCN1C(=O)[C@H](CCCCN)NC(=O)[C@@H](NC(=O)CNC(=O)[C@H](CCCCN)NC(=O)[C@@H]1CCCN1C(=O)[C@H](CCCCN)NC(=O)[C@@H](NC(=O)CNC(=O)[C@H](CCCCN)NC(=O)[C@@H]1CCCN1C(=O)[C@H](CCCCN)NC(=O)[C@@H](NC(=O)CO/N=C(\C)c1ccc(NC(=O)c2cc(Br)ccc2O)cc1)[C@@H](C)O)[C@@H](C)O)[C@@H](C)O)C(=O)NCC(=O)N[C@H](C(=O)N[C@@H](CCCCN)C(=O)N1CCC[C@H]1C(=O)N[C@@H](CCCCN)C(=O)NCC(N)=O)[C@@H](C)O` ({Benzoyl(5-Br-2-OH)}-[X1]TKPKGTKPKGTKPK(Palmitoyl)GTKPKG-NH2) the Activity was “Active”. `C/C(=N\OCC(=O)NCC(=O)N[C@@H](Cc1ccccc1)C(=O)N[C@@H](CC(C)C)C(=O)NCC(=O)N[C@H](C(=O)N[C@@H](CCCCN)C(=O)N1CCC[C@@H]1C(=O)N[C@H](CCCCN)C(=O)NCC(=O)N[C@@H](C(=O)N[C@H](CCCCN)C(=O)N1CCC[C@H]1C(=O)N[C@H](CCCCN)C(=O)NCC(=O)N[C@@H](C(=O)N[C@@H](CCCCN)C(=O)N1CCC[C@@H]1C(=O)N[C@H](CCCCN)C(=O)NCC(=O)N[C@@H](C(=O)N[C@H](CCCCN)C(=O)N1CCC[C@H]1C(=O)N[C@H](CCCCN)C(=O)NCC(N)=O)[C@H](C)O)[C@H](C)O)[C@H](C)O)[C@@H](C)O)c1ccc(NC(=O)c2cc(Br)ccc2O)cc1` was tested, and the Activity was “Active”. `CCCCCCCCCCCCCCCC(=O)NCCCC[C@H](NC(=O)[C@@H]1CCCN1C(=O)[C@H](CCCCN)NC(=O)[C@@H](NC(=O)CO/N=C(\C)c1ccc(NC(=O)c2cc(Cl)ccc2O)cc1)[C@@H](C)O)C(=O)NCC(=O)N[C@H](C(=O)N[C@@H](CCCCN)C(=O)N1CCC[C@H]1C(=O)N[C@@H](CCCCN)C(=O)NCC(=O)N[C@H](C(=O)N[C@@H](CCCCN)C(=O)N1CCC[C@H]1C(=O)N[C@@H](CCCCN)C(=O)NCC(=O)N[C@H](C(=O)N[C@@H](CCCCN)C(=O)N1CCC[C@H]1C(=O)N[C@@H](CCCCN)C(=O)NCC(N)=O)[C@@H](C)O)[C@@H](C)O)[C@@H](C)O` (X3-[X1]TKPK(Palmitoyl)GTKPKGTKPKGTKPKG-NH2) was tested, and the Activity was “Active”. `C/C(=N\OCC(=O)NCCCC[C@H](NC(=O)[C@@H]1CCCN1C(=O)[C@H](CCCCN)NC(=O)[C@@H](NC(=O)CO/N=C(\C)c1ccc(NC(=O)c2cc(Br)ccc2O)cc1)[C@@H](C)O)C(=O)NCC(=O)N[C@H](C(=O)N[C@@H](CCCCN)C(=O)N1CCC[C@H]1C(=O)N[C@@H](CCCCN)C(=O)NCC(=O)N[C@H](C(=O)N[C@@H](CCCCN)C(=O)N1CCC[C@H]1C(=O)N[C@@H](CCCCN)C(=O)NCC(=O)N[C@H](C(=O)N[C@@H](CCCCN)C(=O)N1CCC[C@H]1C(=O)N[C@@H](CCCCN)C(=O)NCC(N)=O)[C@@H](C)O)[C@@H](C)O)[C@@H](C)O)c1ccc(NC(=O)c2cc(Br)ccc2O)cc1` ({Benzoyl(5-Br-2-OH)}-[X1]TKPK(X2)GTKPKGTKPKGTKPKG-NH2) was tested, and the Activity was “Active”. With `CCCCCCCCCC(=O)NCCCC[C@H](NC(=O)[C@@H]1CCCN1C(=O)[C@H](CCCCN)NC(=O)[C@@H](NC(=O)CO/N=C(\C)c1ccc(NC(=O)c2cc(Br)ccc2O)cc1)[C@@H](C)O)C(=O)NCC(=O)N[C@H](C(=O)N[C@@H](CCCCN)C(=O)N1CCC[C@H]1C(=O)N[C@@H](CCCCN)C(=O)NCC(=O)N[C@H](C(=O)N[C@@H](CCCCN)C(=O)N1CCC[C@H]1C(=O)N[C@@H](CCCCN)C(=O)NCC(=O)N[C@H](C(=O)N[C@@H](CCCCN)C(=O)N1CCC[C@H]1C(=O)N[C@@H](CCCCN)C(=O)NCC(N)=O)[C@@H](C)O)[C@@H](C)O)[C@@H](C)O` ({Benzoyl(5-Br-2-OH)}-[X1]TKPK(Decanoyl)GTKPKGTKPKGTKPKG-NH2) the Activity was “Active”. For `C/C(=N\OCC(=O)NCCCC[C@H](NC(=O)[C@@H]1CCCN1C(=O)[C@H](CCCCN)NC(=O)[C@@H](NC(=O)CNC(=O)[C@H](CCCCNC(=O)CO/N=C(\C)c1ccc(NC(=O)c2cc(Br)ccc2O)cc1)NC(=O)[C@@H]1CCCN1C(=O)[C@H](CCCCN)NC(=O)[C@@H](NC(=O)[C@H](CCCNC(=N)N)NC(=O)[C@@H]1CCCN1C(=O)[C@H](CCCCN)NC(=O)[C@@H](N)[C@@H](C)O)[C@@H](C)O)[C@@H](C)O)C(=O)NCC(=O)O)c1ccc(NC(=O)c2cc(Br)ccc2O)cc1` (H-TKPRTKPK(X2)GTKPK(X2)G-OH), the Activity was “Active”. With `CCCC(=O)NCCCC[C@H](NC(=O)[C@@H]1CCCN1C(=O)[C@H](CCCCN)NC(=O)[C@@H](NC(=O)CO/N=C(\C)c1ccc(NC(=O)c2cc(Br)ccc2O)cc1)[C@@H](C)O)C(=O)NCC(=O)N[C@H](C(=O)N[C@@H](CCCCN)C(=O)N1CCC[C@H]1C(=O)N[C@@H](CCCCN)C(=O)NCC(=O)N[C@H](C(=O)N[C@@H](CCCCN)C(=O)N1CCC[C@H]1C(=O)N[C@@H](CCCCN)C(=O)NCC(=O)N[C@H](C(=O)N[C@@H](CCCCN)C(=O)N1CCC[C@H]1C(=O)N[C@@H](CCCCN)C(=O)NCC(N)=O)[C@@H](C)O)[C@@H](C)O)[C@@H](C)O` ({Benzoyl(5-Br-2-OH)}-[X1]TKPK(Butyryl)GTKPKGTKPKGTKPKG-NH2) the Activity was “Active”. With `C/C(=N\OCC(=O)N[C@H](C(=O)N[C@@H](CCCCN)C(=O)N1CCC[C@H]1C(=O)N1CCC[C@@H]1C(=O)N[C@H](CCCNC(=N)N)C(=O)O)[C@@H](C)O)c1ccc(NC(=O)c2cc(Br)ccc2O)cc1` the Activity was “Active”.
